# Source: ChEMBL document CHEMBL1629660, “Pharmacodynamics of tigecycline against phenotypically diverse Staphylococcus aureus isolates in a murine thigh model” (Antimicrob Agents Chemother, 2009)
# How the values were obtained:
# [1] = Cmax in neutropenic ICR mouse infected with Staphylococcus aureus ATCC 29213 at 6.25 mg/kg, sc by HPLC; type: ADME, organism-based; design: dose 6.25 mg/kg, route subcutaneous; details: in vivo
# Method in brief: (§1)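 Neutropenic female ICR mice (cyclophosphamide 150 and 100 mg/kg ip, 4 days and 1 day before inoculation), both thighs inoculated im with ~10^7 CFU/ml of ATCC 29213. Single sc doses of 50, 25, 12.5 or 6.25 mg/kg. Cardiac blood taken from groups of six at 8–12 times over 0.5–24 h. Serum measured by HPLC (linear 0.05–5 µg/ml). Two-compartment fit by nonlinear least squares; AUC by trapezoidal rule.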
# [2] = r2 for fAUC/MIC in community acquired methicillin-resistant Staphylococcus aureus isolate 156-infected neutropenic ICR mouse
# [3] = r2 for fT>MIC in community acquired methicillin-resistant Staphylococcus aureus isolate 156-infected neutropenic ICR mouse
# [4] = system: Staphylococcus aureus; assay: Antimicrobial activity against community acquired methicillin-resistant Staphylococcus aureus isolate 156 infected in neutropenic ICR mouse assessed as change in bacterial load after 24 hrs; type: functional
# Method in brief: (§2)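 Female ICR mice (~25 g) made neutropenic with cyclophosphamide 150 and 100 mg/kg ip, 4 and 1 days before infection. Each thigh inoculated im with 0.1 ml of ~10^7 CFU/ml from an overnight subculture. Tigecycline sc (0.2 ml) given 2 h later as single or multiple doses of 1.56–50 mg/kg, 1.56–400 mg/kg/day, 3 mice/group. Saline-injected controls. Thighs harvested at 24 h, homogenized in saline, plated on blood agar; log10 CFU change vs 0-h controls.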
# [5] = fAUC/MIC in methicillin-sensitive Staphylococcus aureus ATCC 29213-infected neutropenic ICR mouse at stasis dose; type: functional
# Method in brief: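 fT>MIC, fCmax/MIC and fAUC/MIC were built from the serum pharmacokinetics, protein binding, modal broth-microdilution MIC (triplicate, CLSI) and 24-h thigh CFU change. Each index was fit to a sigmoidal Emax model. EI50, EI80 and stasis exposures were taken from each isolate's curve.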
# [6] = r2 for fCmax/MIC in community acquired methicillin-resistant Staphylococcus aureus isolate 156-infected neutropenic ICR mouse
# [7] = Cmax in neutropenic ICR mouse infected with Staphylococcus aureus ATCC 29213 at 50 mg/kg, sc by HPLC; type: ADME, organism-based; design: dose 50 mg/kg, route subcutaneous; details: in vivo; method in brief: as §1
# [8] = fAUC/MIC in community acquired methicillin-resistant Staphylococcus aureus isolate 147-infected neutropenic ICR mouse at 50% effective exposure index; type: functional
# Method in brief: (§3)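 Single-dose serum PK in infected neutropenic mice (sc 6.25–50 mg/kg; HPLC; two-compartment fit; AUC by trapezoidal rule; lower doses simulated). Free fraction from ultrafiltration of spiked mouse serum, in triplicate. Free exposures divided by modal MIC and plotted against 24-h log10 CFU change with a sigmoidal Emax model; EI50, EI80 and stasis values read from the fitted curves.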
# [9] = r2 for fAUC/MIC in methicillin-sensitive Staphylococcus aureus ATCC 29213-infected neutropenic ICR mouse
# [10] = system: Staphylococcus aureus; assay: Antimicrobial activity against community acquired methicillin-resistant Staphylococcus aureus isolate 156 infected in neutropenic ICR mouse assessed as change in bacterial load at 6.25 […] after 24 hrs; type: functional; method in brief: as §2
# [11] = Plasma protein binding in mouse; type: ADME, cell-free; details: read-out: PPB (converted)
# [12] = Protein binding in methicillin-sensitive Staphylococcus aureus ATCC 29213-infected neutropenic ICR mouse serum at 6.25 mg/kg, sc by HPLC; type: ADME, organism-based; design: dose 6.25 mg/kg, route subcutaneous; details: read-out: PB (converted)
# [13] = system: Acinetobacter baumannii; assay: Antimicrobial activity against carbapenem-intermediate,-resistant Acinetobacter baumannii assessed as decrease in bacterial count at 0.6 times of MIC after 24 hrs by time kill analysis; type: functional
# [14] = fAUC/MIC in methicillin-sensitive Staphylococcus aureus ATCC 25923-infected neutropenic ICR mouse at stasis dose; type: functional; method in brief: as §3
# [15] = r2 for fT>MIC in community acquired methicillin-resistant Staphylococcus aureus isolate 147-infected neutropenic ICR mouse
# [16] = fAUC/MIC in community acquired methicillin-resistant Staphylococcus aureus isolate 147-infected neutropenic ICR mouse at 80% effective exposure index; type: functional; method in brief: as §3
# [17] = Protein binding in methicillin-sensitive Staphylococcus aureus ATCC 29213-infected neutropenic ICR mouse serum at 25 mg/kg, sc by HPLC; type: ADME, organism-based; design: dose 25 mg/kg, route subcutaneous; details: read-out: PB (converted)
# [18] = r2 for fT>MIC in hospital-acquired methicillin-resistant Staphylococcus aureus isolate 56-infected neutropenic ICR mouse
# [19] = fAUC/MIC in methicillin-sensitive Staphylococcus aureus ATCC 25923-infected neutropenic ICR mouse at 50% effective exposure index; type: functional
# [20] = system: Acinetobacter baumannii; assay: Antimicrobial activity against carbapenem-intermediate,-resistant Acinetobacter baumannii assessed as decrease in bacterial count at 0.8 times of MIC after 48 hrs by time kill analysis; type: functional
# [21] = r2 for fT>MIC in hospital-acquired methicillin-resistant Staphylococcus aureus isolate 152-infected neutropenic ICR mouse
# [22] = Protein binding in methicillin-sensitive Staphylococcus aureus ATCC 29213-infected neutropenic ICR mouse serum at 6 µg/ml by HPLC; details: read-out: PB (converted)
# [23] = system: Staphylococcus aureus; assay: Antimicrobial activity against community acquired methicillin-resistant Staphylococcus aureus isolate 156 infected in neutropenic ICR mouse assessed as change in bacterial load at 12.5 […] after 24 hrs; type: functional; method in brief: as §2
# [24] = fAUC/MIC in community acquired methicillin-resistant Staphylococcus aureus isolate 147-infected neutropenic ICR mouse at stasis dose; type: functional; method in brief: as §3
# [25] = r2 for fCmax/MIC in community acquired methicillin-resistant Staphylococcus aureus isolate 144-infected neutropenic ICR mouse
# [26] = r2 of fT>MIC in methicillin-sensitive methicillin-sensitive Staphylococcus aureus ATCC 29213-infected neutropenic ICR mouse
# [27] = AUC (0 to 24 hrs) in neutropenic ICR mouse infected with Staphylococcus aureus ATCC 29213 at 25 mg/kg, sc by HPLC; type: ADME, organism-based; design: time < 24 hr, dose 25 mg/kg, route subcutaneous; details: plasma; method in brief: as §1
# [28] = system: Staphylococcus aureus; assay: Antimicrobial activity against community acquired methicillin-resistant Staphylococcus aureus isolate 156 infected in immunocompetent ICR mouse assessed as reduction in bacterial load at 12.5 […] after 24 hrs; type: functional
# Method in brief: (§4)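 Non-neutropenic ICR mice (no cyclophosphamide). Each thigh inoculated im with 0.1 ml of ~10^8 CFU/ml. Tigecycline given sc once daily at 1.56, 3.13, 6.25 or 12.5 mg/kg starting 2 h post-infection, 3 mice/group. Thighs harvested at 24 h, homogenized, plated on blood agar; log10 CFU change vs 0-h controls.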
# [29] = system: Staphylococcus aureus; assay: Antimicrobial activity against community acquired methicillin-resistant Staphylococcus aureus isolate 156 infected in immunocompetent ICR mouse assessed as reduction in bacterial load at […] after 24 hrs; type: functional; method in brief: as §4
structure (smiles),measurement,setting,value
CN(C)c1cc(NC(=O)CNC(C)(C)C)c(O)c2c1C[C@H]1C[C@H]3[C@H](N(C)C)C(O)=C(C(N)=O)C(=O)[C@@]3(O)C(O)=C1C2=O [TIGECYCLINE],Cmax,[1],1680 ng/mL
same,r2,[2],0.97
same,r2,[3],0.894%
same,log10CFU/ml,[4],2.1
same,fAUC/MIC,[5],0.5
same,r2,[6],0.88
same,Cmax,[7],12200 ng/mL
same,fAUC/MIC,[8],1.5
same,r2,[9],0.983
same,log10CFU/ml,[10],0.1
same,fraction unbound,[11],0.188
same,fraction unbound,[12],0.188
same,log10cfu,[13],1.5
same,fAUC/MIC,[14],5.3
same,r2,[15],0.483%
same,fAUC/MIC,[16],3.5
same,fraction unbound,[17],0.075
same,r2,[18],0.341%
same,fAUC/MIC,[19],5
same,log10cfu,[20],3.5
same,r2,[21],0.511%
same,fraction unbound,[22],0.069
same,log10CFU/ml,[23],-1.1
same,fAUC/MIC,[24],1.7
same,r2,[25],0.77
same,r2,[26],0.699%
same,AUC(0-t) at 24 h,[27],25200 ng·h/mL
same,log10cfu,[28],1.6
same,log10cfu,[29],1.8
